The nature of data set [1]: Antioxidant activity assessed as chemical oxidative degradation into N-(5-(4-hydroxyphenyl)-3-(4-methoxyphenyl)pyrazin-2-yl)acetamide at 1000 uM after 19 hrs by HPLC. Format: functional. The method, boiled down:
(§1)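 Aerobic oxidation of imidazopyrazinone (10^-3 M) with internal standard (5 × 10^-4 M) in 90:10:0.1 CH2Cl2/isopropanol/DEA. Sealed vial under white light at 23 °C for 19 h. Products quantified by HPLC against calibration curves, detection at 280 nm.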

The nature of data set [2]: Antioxidant activity assessed as chemical oxidative degradation into 1-(4-(3-amino-6-(4-hydroxyphenyl)pyrazin-2-yl)phenyl)ethanone at 1000 uM after 19 hrs by HPLC. In kind it is functional. The gist of the method: as §1
Data set [3] relates to Hamster. As to the kind of experiment: Antioxidant activity against microvascular damage in hamster model of cheek pouch submitted to ischemia/reperfusion assessed as inhibition of leaky sites at 3 mg/kg treated by gavage route 30 mins before anesthesia measured after 30 mins of reperfusion by FITC-dextran based microscopy. Format: functional. The note with it: Cricetinae, po. The method, boiled down: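 Hamsters anesthetized, kept on a-chloralose (100 mg/kg) via the femoral vein, femoral artery cannulated for blood pressure, body temperature 37.5 °C. Compound at 3 mg/kg or solvent given by gavage in 0.2 ml, 3 animals per group. FITC-dextran (150,000 Da) given i.v. at 25 mg/100 g. Cuff ischemia of everted pouch. Leaky sites counted; % inhibition = [1 − mean treated/mean control] × 100.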

Data set [4] in a line: Antioxidant activity assessed as chemical oxidative degradation into N-(3-(4-(dimethylamino)phenyl)-5-(4-hydroxyphenyl)pyrazin-2-yl)acetamide at 1000 uM after 19 hrs by HPLC. In kind it is functional. The method, boiled down:
as §1

Data set [5] is described as follows: Antioxidant activity assessed as chemical oxidative degradation into 4-(5-amino-6-(4-fluorophenyl)pyrazin-2-yl)phenol at 1000 uM after 19 hrs by HPLC. Format: functional. The method, boiled down: as §1
Data set [6] can be described thus: Antioxidant activity assessed as chemical oxidative degradation into N-(5-(4-hydroxyphenyl)-3-(4-(trifluoromethyl)phenyl)pyrazin-2-yl)acetamide at 1000 uM after 19 hrs by HPLC. Format: functional. The method, boiled down:
as §1

Data set [7] can be described thus: Stability at pH 7.4 at 80 uM during 1 day by HPLC in presence of linoleic acid and azo-bis-isobutyronitrile. In kind it is physicochemical. The note with it: buffer, pH 7.4, 24 h.
The nature of data set [8]: Antioxidant activity assessed as chemical oxidative degradation into 4-(5-amino-6-(4-(dimethylamino)phenyl)pyrazin-2-yl)phenol at 1000 uM after 19 hrs by HPLC. Format: functional. The method, boiled down:
as §1

Data set [9] in a line: Antioxidant activity assessed as chemical oxidative degradation into N-(3-(4-fluorophenyl)-5-(4-hydroxyphenyl)pyrazin-2-yl)acetamide at 1000 uM after 19 hrs by HPLC. Format: functional. The gist of the method:
as §1

Data set [10] is described as follows: Antioxidant activity assessed as chemical oxidative degradation into N-(3-(4-acetylphenyl)-5-(4-hydroxyphenyl)pyrazin-2-yl)acetamide at 1000 uM after 19 hrs by HPLC. Format: functional. The method, boiled down: as §1
A short description of data set [11]: Antioxidant activity assessed as chemical oxidative degradation into 4,4'-(3-aminopyrazine-2,6-diyl)diphenol at 1000 uM after 19 hrs by HPLC. In kind it is functional. The gist of the method:
as §1

Data set [12] is described as follows: Antioxidant activity assessed as chemical oxidative degradation into 4-(5-amino-6-(4-methoxyphenyl)pyrazin-2-yl)phenol at 1000 uM after 19 hrs by HPLC. In kind it is functional. The method, boiled down:
as §1

Data set [13] can be described thus: Antioxidant activity assessed as chemical oxidative degradation into 4-(5-amino-6-(4-(trifluoromethyl)phenyl)pyrazin-2-yl)phenol at 1000 uM after 19 hrs by HPLC. In kind it is functional. The gist of the method:
as §1

The nature of data set [14]: Antioxidant activity assessed as chemical oxidative degradation into benzoic acid at 80 uM by HPLC in presence of linoleic acid and azo-bis-isobutyronitrile. Format: functional.
The nature of data set [15]: Antioxidant activity assessed as chemical oxidative degradation into 4-(5-aminopyrazin-2-yl)phenol at 80 uM after 18 hrs by HPLC in presence of azo-bis-isobutyronitrile. Format: functional.
The nature of data set [16]: Antioxidant activity assessed as chemical oxidative degradation into 4-(5-aminopyrazin-2-yl)phenol at 80 uM after 18 hrs by HPLC. Format: functional. The gist of the method: (§2)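 Imidazopyrazinone mixed 1:1 with standard (8 × 10^-5 M) in 96:4 ACN–EtOH. Kept in the dark at 37 °C and sampled by HPLC hourly for 18 h.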
The nature of data set [17]: Antioxidant activity assessed as chemical oxidative degradation into 4-(5-aminopyrazin-2-yl)phenol at 80 uM by HPLC in presence of linoleic acid. Format: functional.
The nature of data set [18]: Antioxidant activity assessed as chemical oxidative degradation into N-(5-(4-hydroxyphenyl)pyrazin-2-yl)benzamide at 80 uM after 18 hrs by HPLC. Format: functional. The gist of the method:
as §2

A short description of data set [19]: Antioxidant activity assessed as chemical oxidative degradation into benzoic acid at 80 uM by HPLC in presence of linoleic acid. In kind it is functional.
Data set [20] in a line: Antioxidant activity assessed as time required for chemical oxidative degradation of compound at 80 uM by HPLC in presence of linoleic acid. Format: functional.
Data set [21] is described as follows: Antioxidant activity assessed as chemical oxidative degradation into N-(5-(4-hydroxyphenyl)pyrazin-2-yl)benzamide at 80 uM by HPLC in presence of linoleic acid. In kind it is functional.
The nature of data set [22]: Antioxidant activity assessed as chemical oxidative degradation into 4-(5-aminopyrazin-2-yl)phenol at 80 uM by HPLC in presence of linoleic acid and azo-bis-isobutyronitrile. Format: functional.
A short description of data set [23]: Antioxidant activity assessed as chemical oxidative degradation into N-(5-(4-hydroxyphenyl)pyrazin-2-yl)benzamide at 80 uM by HPLC in presence of linoleic acid and azo-bis-isobutyronitrile. Format: functional.
Data set [24] is described as follows: Antioxidant activity assessed as chemical oxidative degradation into N-(5-(4-hydroxyphenyl)pyrazin-2-yl)benzamide at 80 uM after 18 hrs by HPLC in presence of azo-bis-isobutyronitrile. Format: functional.
A short description of data set [25]: Antioxidant activity assessed as time required for chemical oxidative degradation of compound at 80 uM by HPLC in presence of azo-bis-isobutyronitrile. In kind it is functional.
Data set [26] in a line: Antioxidant activity assessed as chemical oxidative degradation into N-(5-(4-hydroxyphenyl)-3-phenylpyrazin-2-yl)acetamide at 1000 uM after 19 hrs by HPLC. Format: functional. The gist of the method: as §1
The nature of data set [27]: Chemical stability after 19 hrs. Format: physicochemical. The gist of the method:
as §1

The nature of data set [28]: Antioxidant activity assessed as chemical oxidative degradation into 4-(5-amino-6-phenylpyrazin-2-yl)phenol at 1000 uM after 19 hrs by HPLC. In kind it is functional. The gist of the method: as §1
Data set [29] can be described thus: Antioxidant activity assessed as chemical oxidative degradation into N-(3,5-bis(4-hydroxyphenyl)pyrazin-2-yl)acetamide at 1000 uM after 19 hrs by HPLC. Format: functional. The gist of the method:
as §1

Take `COc1ccc(-c2nc(-c3ccc(O)cc3)cnc2NC(C)=O)cc1`: the Activity in [1] is 21%.
As to `CC(=O)c1ccc(-c2nc(-c3ccc(O)cc3)cnc2N)cc1`, the Activity in [2] is 67%.
Regarding `Cc1nc2c(-c3ccc(F)cc3)[nH]c(-c3ccc(O)cc3)cn-2c1=O`, the inhibition in vivo at 3 mg/kg in data set [3] was determined as 34%.
`CC(=O)Nc1ncc(-c2ccc(O)cc2)nc1-c1ccc(N(C)C)cc1`: the Activity in data set [4] was determined as 18%.
`Cc1nc2c(-c3ccc(O)cc3)[nH]c(-c3ccc(O)cc3)cn-2c1=O`: the inhibition in vivo at 3 mg/kg in data set [3] amounted to 40%.
For `Nc1ncc(-c2ccc(O)cc2)nc1-c1ccc(F)cc1`, in data set [5], the Activity came out at 76%. In data set [3], the inhibition in vivo at 3 mg/kg came out at 42%.
In the case of `CC(=O)Nc1ncc(-c2ccc(O)cc2)nc1-c1ccc(C(F)(F)F)cc1`, the Activity in data set [6] was 16%.
Turning to `Cc1nc2c(-c3ccc(C(F)(F)F)cc3)[nH]c(-c3ccc(O)cc3)cn-2c1=O`, in data set [3], the inhibition in vivo at 3 mg/kg is 17%.
In the case of `Cc1nc2c(-c3ccc(N(C)C)cc3)[nH]c(-c3ccc(O)cc3)cn-2c1=O`, the inhibition in vivo at 3 mg/kg in data set [3] is 21%.
On to `COc1ccc(-c2[nH]c(-c3ccc(O)cc3)cn3c(=O)c(C)nc2-3)cc1`, for which the inhibition in vivo at 3 mg/kg in data set [3] was found to be 44%.
Regarding `O=C(O)c1ccccc1` [BENZOIC ACID], the Stability entry in data set [7] is “Stable”.
For `CN(C)c1ccc(-c2nc(-c3ccc(O)cc3)cnc2N)cc1`, in [3], the inhibition in vivo at 3 mg/kg came to 50%. In data set [8], the Activity was 68%.
Turning to `CC(=O)Nc1ncc(-c2ccc(O)cc2)nc1-c1ccc(F)cc1`, in [9], the Activity is 17%.
Take `CC(=O)Nc1ncc(-c2ccc(O)cc2)nc1-c1ccc(C(C)=O)cc1`: the Activity in data set [10] was found to be 22%.
As to `Nc1ncc(-c2ccc(O)cc2)nc1-c1ccc(O)cc1`, the inhibition in vivo at 3 mg/kg in [3] was 29%. For the same molecule, in data set [11], the Activity is 77%.
Turning to `Cc1nc2c(-c3ccccc3)[nH]c(-c3ccc(O)cc3)cn-2c1=O`, the inhibition in vivo at 3 mg/kg in data set [3] came to 12%.
`COc1ccc(-c2nc(-c3ccc(O)cc3)cnc2N)cc1`: in data set [12], the Activity came out at 71%. The inhibition in vivo at 3 mg/kg in [3] is 10%.
Take `Nc1ncc(-c2ccc(O)cc2)nc1-c1ccc(C(F)(F)F)cc1`: the inhibition in vivo at 3 mg/kg in data set [3] came to 14%. Besides, the Activity in data set [13] was 78%.
In the case of `O=C(Nc1cnc(-c2ccc(O)cc2)cn1)c1ccccc1`, the Stability entry in data set [7] was “Stable”.
Consider `Oc1ccc(-c2cn3c(O)c(-c4ccccc4)nc3cn2)cc1`, for which the Activity in data set [14] was 33%; in data set [15] it was 44%; in data set [16] it was 9%; in data set [17], 30%; in data set [18] it was below 5%; in data set [19], 27%. Also, the Activity in [20] was below 6 h; in [21], 66%; in data set [22], 40%; in [23] it was 57%; in data set [24], 26%; in data set [25], 5 h.
As for `CC(=O)Nc1ncc(-c2ccc(O)cc2)nc1-c1ccccc1`, in data set [26], the Activity came to 15%. In addition, the Stability result in [27] is “Stable”.
Consider `Nc1ncc(-c2ccc(O)cc2)nc1-c1ccccc1`, for which the inhibition in vivo at 3 mg/kg in [3] is 18%. The Activity in [28] was found to be 66%.
For `COc1cc(C(C)=O)ccc1O` [APOCYNIN], in [3], the inhibition in vivo at 3 mg/kg came to 40%.
Regarding `CC(=O)Nc1ncc(-c2ccc(O)cc2)nc1-c1ccc(O)cc1`, the Activity in data set [29] was 16%.

The values are drawn from ChEMBL document CHEMBL1153029, “In vitro and in vivo studies of 6,8-(diaryl)imidazo[1,2-a]pyrazin-3(7H)-ones as new antioxidants” (Bioorg Med Chem, 2009).
